In the library only some 2.1% were active in any assay of this set; here they are far more common.
CAL PDZ FP-1: blocks peptide binding to the human CAL PDZ domain. purified CAL PDZ, TMR-peptide fluorescence polarization, 1 h. Q9HD26. inhibition, % at 24.9 µM. 300,000 tested, 0.92% active;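 active = mean inhibition of at least 30% with at least half of replicates also reaching 30%; inconclusive = no clear call, values can overlap the other calls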;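 also: 0% = DMSO neutral control and 100% = excess unlabeled competitor peptide PRC23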
SR-BI DiI inh: blocks mouse SR-BI lipid uptake from DiI-HDL; Q61009; 320,000 tested, 0.96% active; AID 488896; inhibition, % at 12.5 µM; ldlA[mSR-BI] CHO cells, DiI-HDL uptake fluorescence, 3 h;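 active = mean replicate inhibition of at least 70% and a set share of replicates each scoring 70 or more; inconclusive = meets just one of the two criteria; inactive = fails both criteria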;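 also: 0% = median of neutral control wells and 100% = median of positive control wells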
Target sequence (Q61009 whole entry, looked up): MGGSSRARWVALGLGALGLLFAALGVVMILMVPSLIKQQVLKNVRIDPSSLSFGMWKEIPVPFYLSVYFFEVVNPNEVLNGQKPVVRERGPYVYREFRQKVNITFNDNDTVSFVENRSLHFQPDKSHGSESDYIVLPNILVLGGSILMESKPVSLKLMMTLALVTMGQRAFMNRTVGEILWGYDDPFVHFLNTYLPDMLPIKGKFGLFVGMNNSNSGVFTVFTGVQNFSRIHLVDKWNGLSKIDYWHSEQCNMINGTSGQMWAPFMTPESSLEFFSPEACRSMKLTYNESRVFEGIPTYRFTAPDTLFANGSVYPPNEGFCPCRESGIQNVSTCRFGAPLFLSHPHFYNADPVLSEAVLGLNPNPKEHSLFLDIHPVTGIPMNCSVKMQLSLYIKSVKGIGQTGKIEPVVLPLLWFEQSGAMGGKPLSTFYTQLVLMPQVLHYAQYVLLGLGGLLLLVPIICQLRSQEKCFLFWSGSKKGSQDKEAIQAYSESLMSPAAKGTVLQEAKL
SR-BI uptake up: SR-BI HDL lipid transfer activation; CHO ldlA[mSR-BI] cells, DiI-HDL uptake fluorescence, 3 h; 100 = double the neutral-control signal; activation, % at 12.5 µM; 320,000 tested, 0.096% active; AID 504775;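 active = mean replicate activation of at least 60% and every replicate at or above 60%; inconclusive = mean or all-replicate condition met, but not both; inactive = mean below 60% and not all replicates reaching 60%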;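 also: 0% = median plate neutral-control signal and 100% = twice that signal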
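Assay system: CHO ldlA[mSR-BI] cells, LDL receptor-null, SR-BI overexpressing; medium: Ham's F12 with 0.5% BSA, HEPES 25 mM, pH 7.4; also added: DiI-HDL 10 µg/mL; timing: 3 h uptake period with compound, 37 °C; signal: DiI fluorescence, bottom read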
CAL PDZ FP-2: blocks peptide binding to human CAL PDZ domain. purified CAL PDZ, TMR-peptide fluorescence polarization, 1 h. inhibition, % at 20 µM. 330,000 tested, 0.02% active;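 active = highest replicate inhibition of at least 40%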;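 also: plate controls were DMSO neutral control wells for no effect and unlabeled competitor peptide control wells for full effect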
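material = purified tagged CAL PDZ domain construct (CerCALP) | compound dosing = 20 µM, one dose | times = 1 h at RT | measured by = fluorescence polarization from S- and P-plane intensities, G-factor corrected | read-out = inhibition from polarization loss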
miR122 inh: miR-122 inhibition in Huh7 cells; Huh7 miR-122 Renilla luciferase sensor, 48 h; neutral wells = 0, positive control = 100; activation (reporter increase), % at 12.5 µM; 340,000 tested, 0.3% active;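 active = mean replicate activation score at least 90 and every replicate individually at or above 90; inconclusive = only one of the two criteria met; inactive = neither criterion met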;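 also: higher luciferase means less miR-122 activity so hits act as miR-122 inhibitors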
ARNT-TACC3 inh: disruptors of human ARNT/TACC3 interaction | AID 623870 | Q9Y6A5 | 390,000 tested, 0.66% active | AlphaScreen His-ARNT PAS-B/GST-TACC3 binding, luminescence; TACC3 fragment carries E629A point mutation | inhibition, % at 9.99 µM;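 active = mean inhibition of replicates at least 50% and at least half of replicates each reaching 50%; inconclusive = half or more replicates reach 50% but mean below 50%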;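 also: 0% = complete ARNT plus TACC3 wells and 100% = ARNT alone without TACC3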
* = called active by the depositor; i = inactive; ? = inconclusive; · = no result given; [ ] = dose if it differs, or a comment.

SMILES	CAL PDZ FP-1	SR-BI DiI inh	SR-BI uptake up	CAL PDZ FP-2	miR122 inh	ARNT-TACC3 inh
O=C(Cn1cc([N+](=O)[O-])cn1)NCc1ccccc1	43*	-30	30	0	3	1
C[C@@H](NC(=O)C[C@@H]1C[C@H]2c3cc(NC(=O)c4cccnc4)ccc3O[C@H]2[C@H](CO)O1)c1ccccc1	·	·	·	·	5[16.7 µM]	-1
CN1C(=O)c2cc(NS(C)(=O)=O)ccc2OC[C@@H]2O[C@H](CC(=O)NC3CCCCC3)CC[C@H]21	·	·	·	·	·	-6
O=C(Nc1ccc(S(=O)(=O)N2CCCC2)cc1)c1ccc(OCC2CCCO2)cc1 (stereo not drawn)	53*	19	-19	-3	-9	-1
COC(=O)c1ccc(/C=C/c2c(-c3ccc(OC)cc3)oc3ccccc23)cc1	-1	-5	5	-3	3	5
CS(=O)(=O)Nc1ccc(C2=NN(C(=O)c3ccco3)C(c3ccco3)C2)cc1 (stereo not drawn)	33*	17	-17	-2	-1	7
CN(C)C(=O)c1ccc(-c2ccc3c(c2)[C@@H]2[C@@H](CCN2Cc2cncnc2)[C@@H](CO)N3)cc1	·	·	·	·	-14[16.7 µM]	26
COc1ccccc1NC(=O)N[C@H]1C=C[C@@H](CC(=O)N[C@H](C)c2ccccc2)O[C@H]1CO	·	·	·	·	·	-3
Cc1cc(C)cc(NC(=O)CCn2c(=O)c3cccn3c3ccccc32)c1	-3	81*	-81	-4	46	-6
CCNS(=O)(=O)c1ccc(NC(=O)Nc2ccc3c(c2)OCO3)cc1	-1	22	-22	-1	·	5
O=C(O)CCNc1ccc(NCCC(=O)O)c2c1C(=O)c1ccccc1C2=O	4	-13	13	-3	·	·
O=[N+]([O-])c1cc(-c2nnc(Nc3ccccc3)c3ccccc23)ccc1N1CCOCC1	-2	74*	-74	-2	·	9
CCCCCC(=O)Nc1nc(C)c(-c2csc(Nc3cc(Cl)ccc3C)n2)s1	-6	79*	-79	0	12	2
COc1ccc(OC)c(NC(=O)c2cc(-c3cc(C)c(C)cc3O)n[nH]2)c1	4	70	-70	2	-6	1
Cc1ccc(C(c2nnnn2C2CCCCC2)N2CCc3ccccc32)cc1 (stereo not drawn)	74*	-27	27	-1	·	3
C[C@@H]1CN([C@@H](C)CO)C(=O)Cc2cc(NC(=O)NC3CCCCC3)ccc2O[C@H]1CN(C)CC1CC1	·	·	·	·	-2[16.7 µM]	-1
C[C@H]1CN([C@@H](C)CO)C(=O)c2cccc(NC(=O)NC3CCCCC3)c2O[C@@H]1CN(C)Cc1ccc(C(F)(F)F)cc1	·	·	·	·	121*[16.7 µM]	-1
Nc1ccc(Oc2ccc3nc(-c4ccccc4)c(-c4ccc([N+](=O)[O-])cc4)nc3c2)cc1	-23	76*	-76	0	2	-5
CCC(CC)C(=O)NCCc1ccc(OC)c(OC)c1	60*	-23	23	0	1	-2
C[C@H](O)C#Cc1ccc2c(c1)O[C@H](CN(C)C(=O)C1CCCCC1)[C@H](C)CN([C@H](C)CO)S2(=O)=O	·	·	·	·	20[16.7 µM]	·
CO[C@@H]1CN(C)C(=O)c2cc(NS(C)(=O)=O)ccc2OC[C@H](C)N(Cc2ccccn2)C[C@H]1C	·	·	·	·	13[16.7 µM]	·
COc1ccc([N+](=O)[O-])cc1NC(=O)c1ccc(N2C(=O)CCC2=O)cc1	·	·	·	-2	-2	-16
N#CCc1ccc(OC(=O)Nc2ccccc2)cc1	114*	-4	4	·	-5	8
CC(C)N1C(=O)CCC1C(=O)N1CCCc2ccccc21 (stereo not drawn)	-2	-20	20	0	-3	13*
O=C(CN1CCCC1)Nc1ccccc1C(=O)c1ccccc1	-5	·	·	-3	-2	7
SMILES	CAL PDZ FP-1	SR-BI DiI inh	SR-BI uptake up	CAL PDZ FP-2	miR122 inh	ARNT-TACC3 inh
CCOc1ccccc1NC(=O)c1cccc2ccccc12	4	70*	-70	-1	23	-10
CCc1ccc(NS(=O)(=O)c2cc(OC)ccc2OC)cc1	-3	-25	25	-1	140*	-5
CC(C)CC(=NNC(=O)c1ccncc1)c1cc(Cl)ccc1O	·	127*	-127	0	-8	-7
CC1=CC(C)(C)N(S(=O)(=O)c2ccc(C)cc2)c2cc(C)ccc21	-2	0	0	-3	94*	5
CCOc1ccc(NC(=O)CN(C)C(=O)c2ccc(C)c(S(=O)(=O)N3CCCCC3)c2)cc1OCC	-5	30	-30	-1	-4	-3
C[C@H](CO)N1C[C@H](C)[C@@H](CN(C)S(=O)(=O)c2ccccc2F)Oc2ncc(C#Cc3ccccc3)cc2C1=O	·	·	·	·	-6[16.7 µM]	0
COc1cc(NC(=O)c2cc(C3CC3)on2)c(OC)cc1Cl	7	81*	-81	1	8	-3
COc1ccc(NC(=O)N2C[C@@H](O)COC[C@H]3O[C@H](CC(=O)N4CCN(C)CC4)CC[C@@H]32)cc1	·	·	·	·	10[16.7 µM]	14
COc1ccc(NC(=O)O[C@H](c2ccc(OCCO)cc2)[C@@H](C)CCO)cc1	·	·	·	·	·	-22
O=C(NNC1=C(C(=O)C(F)(F)F)CCC1)c1cccc(Cl)c1	-1	80*	-80	0	-1	·
CC(C)(C)OC(=O)N/N=C/c1cc(N=Nc2ccccc2)ccc1O	-2	32	-32	0	·	·
COc1ccc(OC)c(/C=C/C(=O)Nc2cccc(S(=O)(=O)NC3=NCCCCC3)c2)c1	-4	65	-65	-7	-4	1
CCOc1ccc(-n2cc(C(=O)N3CCCCCC3)c3cc(OC)c(OC)cc3c2=O)cc1	-2	75*	-75	-1	2	4
CCN(CC)C(=O)CSc1nnc(-c2cnccn2)n1-c1ccccc1	1	-15	15	-1	-5	-1
O=C(c1ccc(Cl)cc1)N1CCC(N2CCC(C(=O)N3CCOCC3)CC2)CC1	-3	-24	24	-2	1	-3
Cc1ccc(NC(=O)C(c2ccc(Cl)cc2)N2CCOCC2)cc1 (stereo not drawn)	43*	-17	17	-2	·	2
COc1ccccc1-c1nc(SCC(=O)Nc2ccccc2)n[nH]1	3	10	-10	-3	·	-8
O=C(NNC(=O)c1ccc2ccccc2c1O)c1cccs1	-5	106*	-106	0	-3	·

Screening data as filed in PubChem BioAssay.
